Runt-CBFb FRET: inhibitors of human RUNX1 Runt domain binding to CBFb; Cerulean-Runt/Venus-CBFb FRET ratio 530/480, 1 h; 220,000 tested, 0.46% active; inhibition, % at 20 µM; Q01196+Q13951;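 active means inhibition over about 50% at 20 µM in the single-dose screen, limit read from the data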
Target sequence (Q01196 whole entry, looked up, the tested form may be a part): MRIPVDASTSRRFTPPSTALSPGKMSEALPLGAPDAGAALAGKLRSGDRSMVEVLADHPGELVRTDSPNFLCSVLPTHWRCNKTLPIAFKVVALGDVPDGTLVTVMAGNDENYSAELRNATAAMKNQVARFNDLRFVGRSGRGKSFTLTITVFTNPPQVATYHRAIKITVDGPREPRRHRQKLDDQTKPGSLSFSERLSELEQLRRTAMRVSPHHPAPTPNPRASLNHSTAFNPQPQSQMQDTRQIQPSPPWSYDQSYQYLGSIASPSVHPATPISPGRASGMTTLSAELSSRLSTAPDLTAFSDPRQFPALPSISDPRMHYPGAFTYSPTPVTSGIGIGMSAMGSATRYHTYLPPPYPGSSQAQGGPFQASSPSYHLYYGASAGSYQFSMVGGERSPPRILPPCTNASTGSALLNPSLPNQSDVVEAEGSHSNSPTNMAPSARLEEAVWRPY
Target sequence (Q13951 whole entry, looked up, the tested form may be a part): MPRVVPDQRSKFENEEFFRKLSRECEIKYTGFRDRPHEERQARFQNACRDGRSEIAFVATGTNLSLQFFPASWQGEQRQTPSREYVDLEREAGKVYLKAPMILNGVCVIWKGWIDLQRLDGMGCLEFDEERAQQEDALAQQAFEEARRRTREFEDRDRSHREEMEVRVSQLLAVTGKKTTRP
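Reagent – Venus-CBFb binding partner, 100 nM · Assay system – Cerulean-tagged RUNX1 Runt domain (FRET donor) fusion protein · Input – 100 nM per protein · Incubation – two 1 h room-temperature incubations shielded from light · Measured by – FRET fluorescence · Medium – Tris buffer pH 7.5 with salts and BSA · Benchmarks – unlabeled CBFb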
LANA-H2A inh: blocks KSHV LANA binding to histone H2A/H2B; cell-free LANA-H2A/H2B peptide, fluorescence polarization; Q9QR71; 320,000 tested, 0.6% active; inhibition, % (concentration not given with the values); AID 2629; in the data active means inhibition mostly above about 10%, no sharp cut-off; inactive means mostly below about 6.7%
Runt-SMMHC FRET: Runt domain-CBFb-SMMHC interaction inhibition | Q01196+Q13951 | 220,000 tested, 0.74% active | inhibition, % at 20 µM | Cerulean-Runt/Venus-CBFb-SMMHC FRET ratio 530/480, 1 h;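 active means mean inhibition across duplicate retests at 20 µM reaching about 50%, limit read from the data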;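 further: inhibitors lower the FRET ratio by blocking Runt binding to CBFb-SMMHC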
EBV gp42 inh: inhibitors of Epstein-Barr virus glycoprotein 42; Q1HVG2; AID 1085; Fluorescence polarization binding assay, mP read-out; 220,000 tested, 0.42% active; inhibition, % (tested at 21.74 µM); in the data active means inhibition above about 50%
RanGTP-Imp inh: disruptors of Ran-importin-beta complex formation – biochemical, FRET, CFP-Ran, YFP-importin-beta, homogeneous, primary screen | cell-free CFP-Ran/YFP-importin-beta FRET ratio | inhibition, % (concentration not given with the values) | 300,000 tested, 1.1% active;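 active means more than half of the replicate wells show a fall in the fluorescence ratio signal beyond about 16%, limit read from the data, passing the limit was not always enough; inconclusive means exactly half of the replicate wells pass the set limit; inactive means fewer than half of replicates pass the limit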
MEX-5 binding: C. elegans MEX-5 TCR-2 RNA binding activity | MEX-5/FITC-TCR2 RNA binding, fluorescence polarization; hits give low values | activity score (negative = inhibition of binding), % at 10 µM | 300,000 tested, 0.38% active;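 active means inhibition past about -25% in most replicates, and total fluorescence under double the plate's negative control median, limit read from the data; inconclusive means replicates evenly split on the limit, or fluorescence at least double controls; inactive means too little inhibition in most replicates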
Hits are given with their value; n = inactive; u = inconclusive; x = no result shown; + = active, no number. Hits are enriched below; roughly 2.4% of the tested compounds scored in any of these assays.

SMILES	Runt-CBFb FRET	LANA-H2A inh	Runt-SMMHC FRET	EBV gp42 inh	RanGTP-Imp inh	MEX-5 binding
CC1=NN(c2ccc(C)cc2)C(=O)/C1=C/c1ccc(-c2cc([N+](=O)[O-])ccc2O)o1	x	x	x	x	n	n
CCCC1=Nc2cc(C(=O)NCCN3CCOCC3)ccc2Sc2ccc(C)cc21	x	n	x	x	n	n
COc1ccc(N2C(=O)C(Cl)=C(Nc3ccccc3O)C2=O)cc1	n	n	n	n	n	-33.6
COc1ccc(C2C(C#N)=C(N)OC3=C2C(=O)CC(C)(C)C3)cc1OC (configuration not stated)	n	n	n	n	n	n
CCc1c(C)nc(N)n2c(SCC(=O)N3CCCC(C)C3)nnc12 (configuration not stated)	n	n	n	n	n	n
CC(C)N1CCc2c(sc(NC(=O)CCS(=O)(=O)c3ccccc3)c2C#N)C1	x	n	x	x	169	n
COc1ccc2nc3cc(Cl)ccc3c(Nc3cc(C(C)C)c(O)cc3C)c2c1	76.7	n	50.5	n	115.2	n
O=C1CC(c2ccco2)CC2=C1C=Nc1ccccc1N2 (configuration not stated)	n	n	n	n	n	n
CCOC(=O)C1CCN(C(=O)c2ccc3c(c2)C(=O)N(c2ccccc2C)C3=O)CC1	x	n	x	x	n	n
COc1cc(CNc2ccc(C)c(C)c2)cc(OC)c1OC	n	5.5	n	n	n	n
CC(NC(=O)COc1ccccc1)C1COc2ccccc2O1 (configuration not stated)	x	n	x	x	n	n
CSc1ccccc1C(=O)NCCOc1cccc(C)c1	n	n	n	n	n	n
N#CCc1ccc(OC(=O)c2cccnc2Cl)cc1	x	n	x	x	n	x
COC(=O)c1cc2c(-c3ccccc3)cc3ccccn3c-2c1C(=O)OC	n	n	54	61	n	n
Cc1ccc(Cc2c(C)c(C#N)c3[nH]c4ccccc4n3c2=O)cc1	n	n	n	n	21.4	n
CCCCOc1ccc(-c2nnn(C(C)C(=O)OCC)n2)cc1 (configuration not stated)	n	n	n	n	91	n
CCC(=O)/C=C1/Sc2ccc(OC)cc2N1CC	x	n	n	n	n	n
O=C(COC(=O)c1cccnc1Cl)Nc1ccc(N2CCCCC2)cc1	x	+	x	x	x	x
Cc1ccc(S(=O)(=O)Nc2ccc3c(c2)ncn3C(C)(C)C)cc1	n	n	n	n	n	n
CC(=O)N1CCN(C(=O)c2c(-c3ccccc3)noc2C)CC1	x	22.3	x	x	x	x
Cc1ccc(N2C3=C(C(=O)CC(C)(C)C3)C(c3cn(C)nc3C)C3=C2CC(C)(C)CC3=O)cc1	x	n	x	x	26	n
Nc1n[nH]c2cc(=O)n(-c3cccc(C(F)(F)F)c3)nc12	64	n	86	n	118	n
N=c1c(C(=O)NCc2ccco2)cc2c(=O)n3ccccc3nc2n1CC1CCCO1 (configuration not stated)	x	n	x	x	129.8	n
CC1=C/C(=C\C=C(C#N)C#N)N(C)c2ccccc21	n	n	n	n	n	n
CCCC1=C(C(=O)OCC)C(c2cccs2)C(C#N)=C(N)O1 (configuration not stated)	n	n	n	n	30	n
SMILES	Runt-CBFb FRET	LANA-H2A inh	Runt-SMMHC FRET	EBV gp42 inh	RanGTP-Imp inh	MEX-5 binding
Cc1ccc(Nc2nc(-c3c(C)nc4ccccn34)cs2)cc1	n	x	n	n	u	n
CC[C@@H]1C/C=C\Cc2ccccc2[C@@H](C(=O)C[C@H](O)CC(C)=O)OC1=O	x	+	x	x	x	x
CCN(C(=O)CN1CCCC(C)C1)c1c(N)n(Cc2ccccc2)c(=O)[nH]c1=O (configuration not stated)	x	13	x	x	x	x
O=C(CNC(=O)Cc1ccccc1)N=Nc1c(O)[nH]c2ccccc12	x	n	x	x	n	n
CCC(C)NC(=O)CC(C)C (configuration not stated)	n	n	n	n	n	n
Cc1cccn2c(=O)c3cc(C(=O)NCCc4ccccc4)c(=N)n(CCCn4ccnc4)c3nc12	n	n	81.6	n	177.8	n
Cc1cc(C)nc(N/N=C/C2=C(N3CCOCC3)C(=C\c3ccc(Cl)cc3)/CC2)n1	n	n	n	n	n	n
O=C(Nc1ccc(Cl)cc1)C1C2C=CC3(O2)C1C(=O)N(CCCN1CCCCC1)C3C(=O)NC1CCCCC1 (configuration not stated)	x	n	x	x	n	n
Fc1ccccc1C(c1nnnn1C1CCCC1)N1CCN(Cc2ccccc2)CC1 (configuration not stated)	n	n	n	85.0	n	n
CCN(Cc1ccncc1)C(=O)c1ccc(C)o1	x	n	x	x	n	n
COc1ccc2c(c1)c1ccc3c(c1n2C)C(=O)C=CC3=O	64	x	n	n	x	x
Cc1c(Br)cc(C(=O)O)c(C)c1C	n	n	n	n	n	n
COc1cc(OC)cc(-c2cc3ccccc3c(=O)o2)c1	x	70	x	x	x	x
COc1ccc(-n2c(C)ccc2-c2ccccc2)cn1	x	79	x	x	n	n
COc1ccc(C2C3=C(CC(C)(C)CC3=O)N(C)C3=C2C(=O)CC(C)(C)C3)cc1OC	x	n	x	x	n	n
c1ccc(-c2cn3nc(-c4ccccc4)cnc3n2)cc1	n	n	n	n	x	x
CN(CC(=O)NCc1ccccn1)S(=O)(=O)c1ccc(Br)cc1	n	n	n	n	n	-25.9
Cc1nnc(Sc2cc(NCCCO)c([N+](=O)[O-])c3nonc23)s1	n	x	n	n	n	n
CCOn1c(=O)c(-c2cc3ccccc3o2)[n+]([O-])c2ccccc21	n	n	n	n	n	-43
CC(C(=O)Nc1ccc(Cl)cc1Cl)N1C(=O)NC2(CCCCCCC2)C1=O (configuration not stated)	x	n	x	x	x	x
N#Cc1c(N)c(C(=O)c2ccccc2)n2ccccc12	x	n	x	x	n	n
Nc1nc(-c2ccco2)c(-c2ccco2)s1	n	n	n	n	n	n
CCOC(=O)C1=C(CSc2nc3c(cc2C#N)CN(C)CC3)OC(N)=C(C#N)C1c1ccncc1 (configuration not stated)	n	n	74	n	21	-51
O=C(NCCNc1ccc(Cl)cc1[N+](=O)[O-])c1cccnc1	n	11.9	n	n	n	n
O=C(NCc1nc2ccccc2[nH]1)C1=C[C@@H](c2ccc3c(c2)OCO3)C[C@@H](OCc2ccc(CO)cc2)O1	n	x	n	n	n	n
